Data on one compound can be found in ChEMBL document CHEMBL2057186, “Application of the bicyclo[1.1.1]pentane motif as a nonclassical phenyl ring bioisostere in the design of a potent and orally active γ-secretase inhibitor” (J Med Chem, 2012).

As usually defined, the Papp A→B is how fast a substance crosses the layer from the apical side. What is called AUC(0-t) is exposure summed from dosing to a finite time, without extrapolation to infinity. As usually defined, the Cmax is the highest concentration seen after dosing. Usually Tmax stands for the time at which the peak concentration occurs.

Values after ≈ are worked out from the molar mass of the structure shown.

Data set [1] has as its system Mus musculus. As to the kind of experiment: Antialzheimer activity in 129/sve mouse assessed as reduction in amyloid beta40 level in CSF at 30 mg/kg, po administered as single dose measured at 1 hr by ELISA relative to vehicle treated control. The class given is functional. On the set-up: scale not given: the % may be the effect or the level left. An outline of the steps:
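Wild-type male 129/sve mice received a single oral dose in Phosal 50 PG/Tween 80 vehicle. Aβ40 was measured in brain, CSF and plasma and Aβ42 in brain over a time course. Levels are expressed as % of vehicle-treated animals. Values are mean ± SEM, n = 5 or 8 per time point.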
(In general: An ELISA detects its analyte on a solid surface through an enzyme-linked reagent.)

Data set [2] deals with Hepatocyte. As to the kind of experiment: Apparent total intrinsic clearance in human hepatocytes assessed per million cells. The class given is ADME, cell-based.
The nature of data set [3]: Apparent permeability from apical to basal side of dog RRCK cells. The class given is ADME, cell-based, Canis lupus familiaris, MDCKII-LE. The settings on record: MDCK. An outline of the steps:
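Absorptive (A to B) permeability was measured in RRCK cells, a Madin–Darby canine kidney subline isolated for low transporter activity. It estimates intrinsic passive permeability.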

Data set [4] in a line: Kinetic solubility of the solubility of the compound at pH 6.5. It counts as physicochemical. The settings on record: buffer, read-out: Kinetic_solubility. Put shortly: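 Kinetic solubility was measured in aqueous buffer at pH 6.5.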
Data set [5] is described as follows: Thermodynamic solubility of the compound at pH 7.4. The class given is physicochemical. To be noted: buffer, read-out: Therm_solubility. Put shortly:
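Thermodynamic solubility was measured in aqueous buffer at pH 6.5 and at pH 7.4.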

For data set [6], the target named is T1, Cytochrome P450 1A2 (Homo sapiens, UniProt P05177).
T1 sequence (P05177 whole entry): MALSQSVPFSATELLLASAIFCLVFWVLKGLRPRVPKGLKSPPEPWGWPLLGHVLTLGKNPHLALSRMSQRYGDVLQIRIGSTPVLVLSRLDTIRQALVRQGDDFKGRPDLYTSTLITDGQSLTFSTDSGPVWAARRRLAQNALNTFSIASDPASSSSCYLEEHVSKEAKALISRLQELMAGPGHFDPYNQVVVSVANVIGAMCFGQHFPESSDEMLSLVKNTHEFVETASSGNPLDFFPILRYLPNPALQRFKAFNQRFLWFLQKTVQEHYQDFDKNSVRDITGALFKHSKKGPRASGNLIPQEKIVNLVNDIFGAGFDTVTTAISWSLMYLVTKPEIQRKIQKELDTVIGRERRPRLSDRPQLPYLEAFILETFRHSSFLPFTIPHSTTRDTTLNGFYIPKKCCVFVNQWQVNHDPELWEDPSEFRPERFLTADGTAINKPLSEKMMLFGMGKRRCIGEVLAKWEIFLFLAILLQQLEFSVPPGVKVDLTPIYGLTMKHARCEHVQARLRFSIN
As to the kind of experiment: Inhibition of CYP1A2 in human liver microsomes using tacrine as substrate. The class given is ADME, Microsome.

Data set [7] addresses Cytochrome P450 2D6 (Homo sapiens, UniProt P10635). Kind of data set: Inhibition of CYP2D6 in human liver microsomes using dextromethorphan as substrate. It counts as ADME, Microsome. On the technique in general: Liver microsomes are vesicles of endoplasmic reticulum, rich in cytochrome P450 enzymes.
The nature of data set [8]: AUC (0 to 24 hrs) in Sprague-Dawley rat at 1 mg/kg, iv. It counts as ADME, organism-based. Details: time < 24 hr, dose 1 mg/kg, route intravenous; call rule not given here. To be noted: plasma. Put shortly:
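Single-dose PK in female rats; iv at 1 mg/kg (2 mL/kg, 0.5 mg/mL) and po at 5 mg/kg (10 mL/kg, 0.5 mg/mL), both formulated in 40% (w/v) hydroxypropyl-β-cyclodextrin.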

Data set [9] can be described thus: Cmax in 129/sve mouse plasma at 30 mg/kg, po administered as single dose by LC-MS/MS analysis. Details: dose 30 mg/kg, route oral. It counts as ADME, organism-based. An outline of the steps: (§1)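 Single-dose oral PK in wild-type male 129/sve mice. Formulation was 98% (v/v) Phosal 50 PG with 2% Tween 80. Compound was measured in plasma, brain and CSF. Values are means ± standard deviations (n = 4 or 5).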

Data set [10] can be described thus: Tmax in 129/sve mouse plasma at 30 mg/kg, po administered as single dose by LC-MS/MS analysis. The class given is ADME, organism-based. Details: dose 30 mg/kg, route oral. An outline of the steps:
as §1

A short description of data set [11]: Ratio of unbound fraction in brain to unbound fraction in plasma in 129/sve mouse at 30 mg/kg, po administered as single dose by LC-MS/MS analysis. It counts as ADME, organism-based. On the set-up: dose 30 mg/kg, route oral. To be noted: in vivo. An outline of the steps: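 Single oral dose of 30 mg/kg in wild-type male 129/sve mice, formulated in 98% (v/v) Phosal 50 PG with 2% Tween 80. Brain, CSF and plasma were sampled nonserially over time, and AUC was taken from mean matrix concentrations. Brain availability = (f_u,brain × [brain]) / (f_u,plasma × [plasma]), with n = 4–5 per group.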

Cytochrome P450 2D6, sequence (P10635 whole entry): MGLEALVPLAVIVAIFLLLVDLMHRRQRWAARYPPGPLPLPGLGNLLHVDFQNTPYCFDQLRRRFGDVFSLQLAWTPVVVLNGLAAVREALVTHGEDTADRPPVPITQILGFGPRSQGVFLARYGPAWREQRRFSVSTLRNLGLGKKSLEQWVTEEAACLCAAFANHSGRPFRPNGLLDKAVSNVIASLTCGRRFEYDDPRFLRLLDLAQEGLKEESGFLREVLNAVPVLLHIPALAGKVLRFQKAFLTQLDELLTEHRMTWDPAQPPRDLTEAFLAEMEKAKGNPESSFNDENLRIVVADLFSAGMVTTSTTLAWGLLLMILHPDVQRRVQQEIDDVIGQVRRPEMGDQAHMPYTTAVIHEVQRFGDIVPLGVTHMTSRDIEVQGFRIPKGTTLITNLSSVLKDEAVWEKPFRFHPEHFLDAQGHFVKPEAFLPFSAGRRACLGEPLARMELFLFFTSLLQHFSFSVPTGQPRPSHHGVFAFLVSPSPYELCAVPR

For the compound `NC(=O)[C@@H](CCC(F)(F)F)N(CC12CC(c3ncon3)(C1)C2)S(=O)(=O)c1ccc(Cl)cc1`, in data set [1], the Activity came out at 64%. In data set [2], the CLt/F is less than 3.8 µL/min. The apparent permeability from apical to basolateral (Papp A→B) in data set [3] came out at 19.3 ×10⁻⁶ cm/s. In addition, the solubility kinetic in [4] stood at 216 µM (≈ 106 µg/mL). In addition, the solubility thermodynamic in [5] is 29.4 µM (≈ 14.5 µg/mL). Also, the “inhibition (INH)” value in data set [6] and in data set [7] was “Not Active” each time. For the same compound, the AUC(0-t) at 24 h in data set [8] came to 2.54 µM·h. Moreover, the Cmax in data set [9] turned out to be 6.48 µM. The time to peak (Tmax) in [10] is 1 h. Further, the Ratio in [11] was found to be 0.62.
